We go through one compound from PMC9924312 (Asian Pacific Journal of Cancer Prevention : APJCP, 2022).

For one assay, the system named is neuroblastoma SH-SY5Y. As to the kind of experiment: MTT antiproliferative assay, 72 h exposure. It is filed as cell-based, human. Put shortly: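 SH-SY5Y cells were kept in 1:1 EMEM/F12 with 10% FBS at 37°C under 5% CO2. After trypsin/EDTA detachment and trypan-blue counting, cells were plated in 96-well format and allowed 24 h to attach. They were then incubated ±test compound for 72 h. IC50 was derived from a logarithmic trend line of the cytotoxicity plots.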
On the technique in general: Formazan colour is commonly taken as a measure of viable cells.

Assay [1] has as its system dermal fibroblasts (BJ ATCC CRL-2522). As to the kind of experiment: MTT antiproliferative assay on normal cells, 72 h exposure. It counts as cell-based, human. The conditions noted are these: read-out: IC50 Fibroblast. Put shortly:
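Human BJ dermal fibroblasts were grown in DMEM at 37°C under humidified 5% CO2. Cells were detached with 0.25% trypsin/0.53 mM EDTA, counted by trypan blue, seeded in 96-well plates and left 24 h to attach, then exposed to test compound or no drug for 72 h. IC50 was taken from a logarithmic trend line.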

Take `CC(=O)O.CCN(CC)CC[n+]1ccc2c(C)c3[nH]c4ccc(O)cc4c3c(C)c2c1` [Compound 3]: in the assay on neuroblastoma SH-SY5Y (10 µM, 72 h exposure), the “% SH-SY5Y 10µM (percentage inhibition)” value is recorded as 74.22 ± 0.025%. In the assay with neuroblastoma SH-SY5Y (50 µM, 72 h exposure), the “% SH-SY5Y 50µM (percentage inhibition)” value is 78.23 ± 0.057%. In addition, the IC50 (commonly the concentration that gives 50% inhibition) in the assay with neuroblastoma SH-SY5Y (read-out: IC50 SH-SY5Y, MTT, 72 h) stood at 1060 ± 190 nM; in assay [1], 303 ± 1 nM.
